ChEMBL document CHEMBL3232797, “Targeting Staphylococcus aureus quorum sensing with nonpeptidic small molecule inhibitors” (J Med Chem, 2014)
≈ marks a conversion by molar mass, not a printed value. Calls of active or inactive are those of the source. No cut-off for these calls is given here.

How the values were obtained:
Staphylococcus aureus [1] = test: Antimicrobial activity against Staphylococcus aureus RN6390B assessed as growth inhibition up to 100 uM after 18 hrs by spectrophotometry; assay type: functional, organism-based
Outline: (§1)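 Staphylococci were grown at 37 °C with shaking in LB, Mueller–Hinton or CYGP broth, with or without test compound. Growth curves were followed as OD600 over 18 h.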

Staphylococcus aureus [2] = test: Inhibition of AIP-1-induced AgrC-I activation in Staphylococcus aureus RN6390B up to 100 uM after 55 mins by beta-lactamase reporter assay
Outline: (§2)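 The reporter strain was S. aureus RN6390B (pRN6683) carrying agrP3::blaZ. It was grown overnight at 37 °C in CYGP with 5 μg/mL chloramphenicol, diluted 1/100, and grown to OD600 ≈ 0.4. Cells were exposed to AIP-1 (0.01 nM–10 μM) plus compound (0–100 μM) for 55 min at 37 °C, quenched with sodium azide, and read as β-lactamase activity by nitrocefin. Triplicates were run on ≥2 occasions, with IC50 fitted.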

[3] = Inhibition of AIP-1-induced AgrC-I activation in Staphylococcus aureus RN6390B after 55 mins by beta-lactamase reporter assay
Outline: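 agrP3::blaZ reporter strain RN6390B (pRN6683) grown overnight at 37 °C in CYGP with 5 μg/mL chloramphenicol, diluted 1/100, grown with shaking to OD600 ≈ 0.4. Incubated with AIP-1 (0.01 nM to 10 μM) plus compounds (0–100 μM) for 55 min at 37 °C; quenched with sodium azide; β-lactamase read with nitrocefin. Triplicate, ≥2 independent occasions; IC50 fitted.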

Staphylococcus aureus [4] = test: Antimicrobial activity against Staphylococcus aureus RN6390B assessed as growth inhibition after 18 hrs by spectrophotometry; assay type: functional
[5] = Iron-chelating activity at 50 uM by Chrome Azurol S […] assay; assay type: physicochemical
Outline: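 Chrome azurol S (CAS) assay with compounds at 50 μM. Desferrioxamine (10 μM) served as positive control and MeCN as solvent control.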

Staphylococcus aureus [6] = test: Noncompetitive inhibition of AgrC-I in AIP-1-induced Staphylococcus aureus RN6390B at 25 to 100 uM after 55 mins by kinetic study; outline: as §2
Staphylococcus aureus [7] = test: Inhibition of Staphylococcus aureus adherence to human nasal squamous epithelial cells at 10 uM after 1 hr; assay type: functional, organism-based; conditions: Epithelial cell
Outline: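 Desquamated human nasal squamous epithelial cells, untreated or compound-treated, were incubated with S. aureus. Bound bacteria were counted per 100 nasal cells, as the mean of three experiments run in duplicate.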

Staphylococcus aureus [8] = test: Antimicrobial activity against Staphylococcus aureus Newman in NMRI mouse septic arthritis model; assay type: functional, organism-based
Outline: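 Mice were given test agent at 10 mg/kg body weight or PBS (control) and then challenged with S. aureus. Arthritis frequency and arthritic index were scored over a 10 day period.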

Staphylococcus aureus [9] = test: Noncompetitive inhibition of AgrC-I in AIP-1-induced Staphylococcus aureus RN6390B assessed as reduction in maximum level of activation at 25 to 100 uM after 55 mins by kinetic study relative to control; outline: as §2
Staphylococcus aureus [10] = test: Noncompetitive inhibition of AgrC-I in AIP-1-induced Staphylococcus aureus RN6390B at 5 to 25 uM after 55 mins by kinetic study; outline: as §2
Staphylococcus aureus [11] = test: Antimicrobial activity against Staphylococcus aureus USA300 assessed as growth inhibition at 100 uM after 18 hrs by spectrophotometry; assay type: functional, organism-based; outline: as §1

| inhibition (Staphylococcus aureus [2]) | SMILES | growth inhibition (GI) (Staphylococcus aureus [1]) | IC50 [3] [µM] | further results |
| --- | --- | --- | --- | --- |
|  | CCCCCCCCCCC/C(O)=C1/C(=O)N[C@@H](CCO)C1=O |  | 13 | MIC (Staphylococcus aureus [4]): 25 µM (≈ 8.14 µg/mL) |
| inactive | CCCCCCCCCCCC(=O)N[C@H]1CCOC1=O | inactive |  |  |
| inactive | O=C1N[C@@H](CCO)C(=O)/C1=C(/O)CCCC1CCCCC1 | inactive |  |  |
|  | CCCCC/C=C/CCC(=O)C1=C(O)COC1=O |  | 22 | MIC (Staphylococcus aureus [4]): 50 µM (≈ 12.6 µg/mL) |
|  | CCCCCC/C=C\CCCC(=O)C1=C(O)COC1=O | inactive | 88 |  |
| inactive | CCCCCCCCCC(O)CC(=O)N[C@H]1CCOC1=O (stereo not given in full) | inactive |  |  |
| inactive | CCCCCCCCOC(=O)CC(=O)N[C@H]1CCOC1=O | inactive |  |  |
| inactive | O=C(Cc1ccc([N+](=O)[O-])cc1)C1=C(O)COC1=O | inactive |  |  |
|  | CCCCCC(=O)C1=C(O)COC1=O | inactive |  | Activity [5]: Not Active |
| inactive | CCCCCCCCCC(=O)CC(=O)N[C@H]1CCC(=O)NC1=O | inactive |  |  |
|  | CCCCCCCCC/C(O)=C1\C(=O)CNC1=O |  | 30 | MIC (Staphylococcus aureus [4]): 100 µM (≈ 25.3 µg/mL) |
|  | CCCCCCCCCC(=O)CC(=O)N[C@@H]1CCOC1=O |  | 37 | MIC (Staphylococcus aureus [4]): 100 µM (≈ 29.7 µg/mL) |
| inactive | O=C(CCCc1ccccc1)CC(=O)N[C@H]1CCOC1=O | inactive |  |  |
|  | CCCCCCCCC/C(O)=C1/C(=O)N[C@H](CCO)C1=O | inactive | 28 |  |
| inactive | CCCCCCCCNC(=O)CC(=O)N[C@H]1CCOC1=O | inactive |  |  |
|  | CCCCCCCCCC/C(O)=C1/C(=O)N[C@@H](CCO)C1=O |  | 10 | MIC (Staphylococcus aureus [4]): 50 µM (≈ 15.6 µg/mL) |
|  | CCCCCCCCCC(=O)CC(=O)N[C@H]1CCOC1=O |  | 22 | inhibition (Staphylococcus aureus [6]): Active |
| inactive | O=C1N[C@@H](CCO)C(=O)/C1=C(/O)Cc1ccc([N+](=O)[O-])cc1 | inactive |  |  |
|  | CCCCCCCCCCCCCCCC(=O)C1=C(O)COC1=O | inactive | 13 |  |

| inhibition (Staphylococcus aureus [2]) | SMILES | growth inhibition (GI) (Staphylococcus aureus [1]) | IC50 [3] [µM] | further results |
| --- | --- | --- | --- | --- |
| inactive | CCCCCCCCCC(=O)CC(=O)N[C@@H](CCO)C(=O)O | inactive |  |  |
| inactive | CCCC(=O)CC(=O)C1=C(O)COC1=O | inactive |  |  |
| inactive | CCCCCCCCCC(=O)CC(=O)C1=C(O)COC1=O | inactive |  |  |
| inactive | O=C(Cc1ccc(Br)cc1)C1=C(O)COC1=O | inactive |  |  |
| inactive | O=C(COc1ccc(Br)cc1)C1=C(O)COC1=O | inactive |  |  |
| inactive | CCCCCCCCCC(=O)CC(N)=O | inactive |  |  |
|  | CCCCCCCCC/C(O)=C1/C(=O)N[C@@H](C)C1=O |  | 20 | MIC (Staphylococcus aureus [4]): 100 µM (≈ 26.7 µg/mL) |
|  | CCCCCCCCCCCCC/C(O)=C1/C(=O)N[C@@H](CCO)C1=O |  | 14 | MIC (Staphylococcus aureus [4]): 12.5 µM (≈ 4.42 µg/mL) |
| inactive | CC(C)CCCCCCC(=O)C1=C(O)COC1=O | inactive |  |  |
| inactive | O=C(CCCC1CCCCC1)CC(=O)N[C@H]1CCOC1=O | inactive |  |  |
| inactive | CCCCCCCCN(C)C(=O)CC(=O)N[C@H]1CCOC1=O | inactive |  |  |
|  | CCCCCCCCC/C(O)=C1/C(=O)N[C@@H](CCO)C1=O |  | 42 | inhibition (Staphylococcus aureus [7]): Active; Activity (Staphylococcus aureus [8]): inactive; Activity [5]: Active; fold change (FC) (Staphylococcus aureus [9]): 10; MIC (Staphylococcus aureus [4]): 100 µM (≈ 29.7 µg/mL) |
|  | CCCCCCCCCCCC(=O)C1=C(O)COC1=O |  | 6 | Activity [5]: Not Active; MIC (Staphylococcus aureus [4]): 25 µM (≈ 7.06 µg/mL); inhibition (Staphylococcus aureus [10]): Active |
|  | CCCCCCC/C(O)=C1/C(=O)N[C@@H](CCO)C1=O | inactive | 42 | growth inhibition (GI) (Staphylococcus aureus [11]): inactive |
| inactive | CCCCCCCCCC(=O)CC(=O)Nc1nccs1 | inactive |  |  |
|  | CCCCCCCCCC(=O)C1=C(O)COC1=O |  | 21 | Activity [5]: Not Active; MIC (Staphylococcus aureus [4]): 50 µM (≈ 12.7 µg/mL) |
| inactive | CCCCCCCCCC(=O)CC(=O)N[C@H]1CCSC1=O | inactive |  |  |
| inactive | CCCCCCCCCC(=O)CC(=O)N[C@H]1CC(=O)NC1=O | inactive |  |  |
| inactive | CCCCC/C=C/CCC(=O)CC(=O)N[C@H]1CCOC1=O | inactive |  |  |

| SMILES | inhibition (Staphylococcus aureus [2]) | growth inhibition (GI) (Staphylococcus aureus [1]) | IC50 [3] [µM] | further results |
| --- | --- | --- | --- | --- |
| CCC/C(O)=C1/C(=O)N[C@@H](CCO)C1=O | inactive | inactive |  |  |
| CCCCCCCCCC(=O)CC(=O)O[C@H]1CCOC1=O | inactive | inactive |  |  |
| CCCCCCCCCC(=O)CC(=O)N[C@H]1CCNC1=O | inactive | inactive |  |  |
